Laboratory results published in PMC5715471 (ACS chemical neuroscience, 2017).
Where two headings read alike, the source gives them in different places.

Experiments:
[1] = test system: mouse spared nerve injury (SNI) model; test: Mechanical sensitivity; format: in vivo; conditions: for effect on SNI-induced mechanical hypersensitivity: single IT injection, 10 μg, vs vehicle; for time after IT injection at which efficacy was seen (onset) / time through which antipain effect persisted: IT 10 μg
Outline: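 Male C57Bl6/J mice with SNI (peroneal and tibial sciatic branches cut, sural spared), confirmed hypersensitive 2 weeks post-surgery and screened 21–60 days after SNI. Single intrathecal 10 μg in 5 μL saline (DMSO <5%, vehicle DMSO-matched). Blinded hindpaw von Frey, modified up–down, at set times. n = 4–11. Mean ± SEM; two-way ANOVA with Bonferroni. Repeat injections ≥14 days apart.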

σ2R/Tmem97 = molecular target: T1, σ2R/Tmem97 (Rattus norvegicus, UniProt Q5U3Y7); test: Sigma 2 receptor competition binding with [3H]-ditolylguanidine; conditions: σ2R from rat PC12 cells
T1 sequence (Q5U3Y7 1-176): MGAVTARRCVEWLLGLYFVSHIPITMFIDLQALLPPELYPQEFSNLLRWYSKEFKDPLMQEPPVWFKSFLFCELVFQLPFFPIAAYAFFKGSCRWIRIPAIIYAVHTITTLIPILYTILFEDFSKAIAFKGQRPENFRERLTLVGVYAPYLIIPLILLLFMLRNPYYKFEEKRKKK

[2] = test system: mouse spared nerve injury (SNI) model; test: Mechanical sensitivity; format: in vivo; conditions: IV 100 mg/kg
Outline: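 Male C57Bl6/J SNI mice, hindpaw mechanical hypersensitivity confirmed 2 weeks post-surgery. Tail-vein IV injection in 100 μL sterile saline (DMSO stock diluted; vehicle DMSO-matched): test compound 10 mg/kg, gabapentin 100 mg/kg, or vehicle, n = 6 each. Blinded von Frey testing (modified up–down) at set time points. Mean ± SEM; two-way ANOVA with Bonferroni post hoc.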

[3] = in vivo; cited from earlier work
[4] = test system: SK-N-SH neuroblastoma cells; conditions: cited from earlier work
[5] = Blood brain barrier crossing; format: in vivo; conditions: no data or reference given

Row | SMILES | effect on SNI-induced mechanical hypersensitivity [1] | affinity at σ2R/Tmem97 (in words) (σ2R/Tmem97) | time after IT injection at which efficacy was seen (onset) [1] [h] | time through which antipain effect persisted [1] [h] | other results
1 | Fc1ccc(-n2cc(CCCCN3CCC4(CC3)OCc3ccccc34)c3ccccc32)cc1 [Siramesine, reference compound] | small inhibitory effect on mechanical hypersensitivity that was significant at 24 and 48 h |  |  |  | 
2 | Clc1ccc2c(c1)C1CC2CCCN1CC1CCCCC1 (racemic) [MFG-1046, (±)-9-Chloro-2-(cyclohexylmethyl)-1,2,3,4,5,6-hexahydro-1,6-methanobenzo[c]azocine] | significantly different from vehicle | low nM range | 24 | 72 | 
3 | NCC1(CC(=O)O)CCCCC1 [Gabapentin, reference compound] |  |  |  |  | effect on SNI-induced mechanical hypersensitivity ([2]; 1 and 3 h after injection): completely reversed mechanical hypersensitivity; mechanical hypersensitivity state ([2]; 24 h after injection): fully mechanically hypersensitive again
4 | CN1CCN(c2ccc3c(c2)[C@H]2C[C@@H]3CCN2C(=O)OCc2ccccc2)CC1 [SAS-0132] |  |  |  |  | effect of co-administration on antinociceptive action of UKH-1114 ([1]; SAS-0132 10 μg IT given at the same time as UKH-1114 10 μg): completely blocked the effect seen with UKH-1114 given alone; blood brain barrier crossing [3]: cross the blood brain barrier; effect of pretreatment on DKR-1051-induced Ca2+ transient ([4]; SK-N-SH neuroblastoma cells pretreated with SAS-0132): attenuated
5 | FC(F)(F)c1ccc(-c2ccc3c(c2)C2CC3CCCN2C2CCCC2)cc1 (racemic) [DKR-1051, (±)-2-Cyclopentyl-9-(4-(trifluoromethyl)phenyl)-1,2,3,4,5,6-hexa-hydro-1,6-methanobenzo[c]azocine] | significant antimechanical hypersensitivity effects at either 24 or 48 h | high affinity |  |  | time of peak relief of mechanical hypersensitivity after dosing ([1]; IT): 48 h; effect on intracellular Ca2+ ([4]; SK-N-SH neuroblastoma cells): induces a rapid Ca^2+ transient; blood brain barrier crossing [5]: cross the blood brain barrier
6 | CN1CCC2CC1c1cc(N3CCOCC3)ccc12 (racemic) [JWG-1014, (±)-2-Methyl-2,3,4,5-tetrahydro-1H-1,5-methanobenzo[c]-azepin-8-yl)morpholine] | significantly different from vehicle |  | 48 | 120 | 
7 | c1ccc(CCN2CCC3CC2c2ccccc23)cc1 (racemic) [JSS-1027, (±)-2-Phenethyl-2,3,4,5-tetrahydro-1H-1,5-methanobenzo[c]-azepine] | significantly different from vehicle | low nM range | 48 | 120 | 
